Measurements gathered from unrelated publications.
Target: Cyclin-dependent kinase 11A (CDK11A, Homo sapiens, UniProt Q9UQ88)
Sequence (Q9UQ88 1-783, as in one of the studies): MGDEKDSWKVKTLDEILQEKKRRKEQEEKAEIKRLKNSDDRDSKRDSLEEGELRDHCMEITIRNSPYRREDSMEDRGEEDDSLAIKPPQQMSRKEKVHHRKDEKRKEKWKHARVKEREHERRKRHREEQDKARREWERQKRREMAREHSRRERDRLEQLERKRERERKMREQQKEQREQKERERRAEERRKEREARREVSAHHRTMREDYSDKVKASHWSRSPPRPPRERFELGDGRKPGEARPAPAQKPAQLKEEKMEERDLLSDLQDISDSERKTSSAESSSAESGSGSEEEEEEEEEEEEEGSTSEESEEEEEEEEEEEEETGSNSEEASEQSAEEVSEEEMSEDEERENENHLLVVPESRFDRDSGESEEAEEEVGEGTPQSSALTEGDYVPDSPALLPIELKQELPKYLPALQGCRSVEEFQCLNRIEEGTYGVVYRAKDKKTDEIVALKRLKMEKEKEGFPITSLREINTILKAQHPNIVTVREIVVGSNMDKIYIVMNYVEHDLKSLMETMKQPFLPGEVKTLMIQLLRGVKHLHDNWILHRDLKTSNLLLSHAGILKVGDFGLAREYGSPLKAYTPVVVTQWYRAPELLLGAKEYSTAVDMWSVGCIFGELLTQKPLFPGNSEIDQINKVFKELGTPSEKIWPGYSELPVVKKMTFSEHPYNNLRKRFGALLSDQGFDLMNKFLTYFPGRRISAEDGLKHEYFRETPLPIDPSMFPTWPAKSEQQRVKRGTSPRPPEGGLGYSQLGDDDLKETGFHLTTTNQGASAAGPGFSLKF

With `Nc1ncc2c(n1)-c1c([nH]c3ccc(C#CC4CC4)cc13)CCCC2` the remaining binding was 93% (binding, competition with immobilised ligand; 1 µM).
For `O=C(NCc1ncc(C(F)(F)F)cc1Cl)c1ccc2c(c1)C1(CCS(=O)(=O)CC1)[C@@H](C1CC1)N2S(=O)(=O)c1ccc(F)cc1`, the remaining binding was 100% (binding, competition with immobilised ligand; 1 µM).
For `C[C@@H]1CCN(c2nccc(-c3cnn4ncccc34)n2)C1`, the remaining binding was 85% (binding; 1 µM).
For `O=C(NCCCN1CCOCC1)c1ccc(Nc2nccc(-c3cc4ccccc4s3)n2)cc1`, the remaining binding was 56% (binding, competition with immobilised ligand; 1 µM).
`CCC(=O)N[C@@H]1CC[C@H](C(=O)N(C)c2ccc(-c3nc4ccccc4o3)cc2)C1` gave a remaining binding of 100% (binding, competition with immobilised ligand; 1 µM).
`CC1CCCN1c1nccc(-c2cnn3ncccc23)n1` (centres unmarked) has a remaining binding of 100% (binding; 1 µM).
The remaining binding of `C[C@@H](c1ccc(-n2cnc3c(N)ncnc32)cc1)N1CCc2nn(C)c(Cc3ccccc3)c2C1=O` is reported as 100% (binding, competition with immobilised ligand; 0.1 µM).
`O=C(c1ccc(Nc2ncc(Cl)c(-c3ccc(Cl)s3)n2)cc1)N1CCC(N2CCCC2)CC1` gave a remaining binding of 39% (binding, competition with immobilised ligand; 1 µM).
`Cc1noc([C@H]2C[C@@H](c3ccc(C(F)(F)F)cc3)CN(C(=O)N3CCS(=O)(=O)C3)C2)n1` has a remaining binding of 100% (binding, competition with immobilised ligand; 1 µM).
The remaining binding of `CN(C)c1nccc(-c2cnc3ncccn23)n1` is reported as 100% (binding; 1 µM).
With `CCN1CCN(Cc2ccc(C(=O)Nc3ccc(C)c(Oc4ccc5c(c4)CC(=O)N5)c3)cc2C(F)(F)F)CC1` the remaining binding was 100% (binding, competition with immobilised ligand; 1 µM).
For `O=C(Nc1cccnn1)N1CCC(=Cc2cccc(Oc3ccc(C(F)(F)F)cn3)c2)CC1`, the remaining binding was 82% (cell-free assay, competition with immobilised ligand; 1 µM).
The remaining binding of `CN(C)c1nccc(-c2cnn3ncccc23)n1` is reported as 92% (binding; 1 µM).
`O=C(c1ccc(Nc2nccc(-c3cc4ccccc4s3)n2)cc1)N1CCC(N2CCCC2)CC1` has a remaining binding of 80% (binding, competition with immobilised ligand; 1 µM).
`N[C@H]1CCN(c2nccc(-c3cnn4ncccc34)n2)C1` gave a remaining binding of 82% (binding; 1 µM).
With `CN1CCN(c2cnc3c(C4CCN(C(=O)c5ccc(OC(F)(F)F)cc5N)CC4)ncnc3c2)CC1` the remaining binding was 61% (binding, competition with immobilised ligand; 1 µM).
The remaining binding of `CN(C)c1ncc(F)c(-c2cnn3ncccc23)n1` is reported as 97% (binding; 1 µM).
`O=C(NCC1CCOCC1)c1n[nH]cc1NC(=O)c1c(F)cccc1F` gave a remaining binding of 91% (binding, competition with immobilised ligand; 1 µM).
`CNC(=O)c1ccc(Nc2ncc(C(F)(F)F)c(NCc3nccnc3N(C)S(C)(=O)=O)n2)cc1` has a remaining binding of 77% (binding, competition with immobilised ligand; 0.1 µM).
With `COc1cnc(Nc2cccc(S(N)(=O)=O)c2)nc1N1CCN(c2ccccc2)CC1` the remaining binding was 93% (binding, competition with immobilised ligand; 1 µM).
